Experimental data: ChEMBL document CHEMBL1146873, “3-demethoxy-3-glycosylaminothiocolchicines: Synthesis of a new class of putative muscle relaxant compounds” (J Med Chem, 2006)

Tests used:
[1] = Displacement of [3H]strychnine from strychnine-sensitive glycine receptor in rat spinal cord
[2] = molecular target: GABA-A receptor; anion channel; assay: Displacement of [3H]muscimol from GABA-A receptor in Sprague-Dawley rat spinal cord; format: protein-complex assay
Summary of the method: (§1)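 Synaptic membranes from adult rat tissue (cerebral cortex or spinal cord–brainstem) incubated with 5 nM [3H]muscimol plus increasing competitor concentrations in 50 mM Tris-citrate, pH 7.1, 30 min at 4 °C. Bound ligand separated by rapid filtration through glass fiber filters, three washes with ice-cold buffer, scintillation counting. Nonspecific binding defined with 200 µM unlabeled GABA. Mean of three experiments in triplicate.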

[3] = molecular target: GABA-A receptor; anion channel; assay: Displacement of [3H]muscimol from GABA-A receptor in Sprague-Dawley rat cerebral cortex; format: tissue-based; summary of the method: as §1

| Compound | IC50 [1] | IC50 [2] | IC50 [3] |
| --- | --- | --- | --- |
| COc1c(N[C@@H]2O[C@@H](C)[C@@H](O)[C@@H](O)[C@@H]2O)cc2c(c1OC)-c1ccc(SC)c(=O)cc1[C@@H](NC(C)=O)CC2 | 4.2 µM | 5.9 µM | 10.5 µM |
| COc1c(NC2OC[C@@H](O)[C@H](O)[C@H]2O)cc2c(c1OC)-c1ccc(SC)c(=O)cc1[C@@H](NC(C)=O)CC2 (some centres undefined) | 3.3 µM | 3.3 µM | 7 µM |
| NCC(=O)O [GLYCINE] | 15.8 µM |  |  |
| O=C1C[C@@H]2OCC=C3CN4CC[C@]56c7ccccc7N1[C@H]5[C@H]2[C@H]3C[C@H]46 [STRYCHNINE] | 0.014 µM |  |  |
| COc1c(N[C@H]2O[C@@H](C)[C@H](O)[C@@H](O)[C@H]2O)cc2c(c1OC)-c1ccc(SC)c(=O)cc1[C@@H](NC(C)=O)CC2 | 4.6 µM | 3.8 µM | > 100 µM |
| COc1c(N)cc2c(c1OC)-c1ccc(SC)c(=O)cc1[C@@H](NC(C)=O)CC2 | 39.9 µM | 1.9 µM | 5.4 µM |
| COc1c(N[C@@H]2O[C@H](CO)[C@@H](O)[C@H](O)[C@@H]2O)cc2c(c1OC)-c1ccc(SC)c(=O)cc1[C@@H](NC(C)=O)CC2 | 13.1 µM | 11.3 µM | > 100 µM |

The remaining compounds from weak to strong by IC50 [1], led by results:

| IC50 [1] | IC50 [2] | IC50 [3] | Compound |
| --- | --- | --- | --- |
| 10.6 µM | 11.3 µM | 18 µM | COc1c(NC2O[C@H](CO)[C@@H](O)[C@H](O)[C@H]2O)cc2c(c1OC)-c1ccc(SC)c(=O)cc1[C@@H](NC(C)=O)CC2 (some centres undefined) |
| 8.6 µM | 10.5 µM | 17.7 µM | COc1c(NC2OC[C@@H](O)[C@@H](O)[C@@H]2O)cc2c(c1OC)-c1ccc(SC)c(=O)cc1[C@@H](NC(C)=O)CC2 (some centres undefined) |
| 4.1 µM | 4 µM | 9.7 µM | COc1c(NC2OC[C@@H](O)[C@H](O)[C@@H]2O)cc2c(c1OC)-c1ccc(SC)c(=O)cc1[C@@H](NC(C)=O)CC2 (some centres undefined) |
| 1.5 µM | 1.9 µM | 3.4 µM | COc1c(O[C@@H]2O[C@H](CO)[C@@H](O)[C@H](O)[C@H]2O)cc2c(c1OC)-c1ccc(SC)c(=O)cc1[C@@H](NC(C)=O)CC2 [THIOCOLCHICOSIDE] |
